Assay results from ChEMBL document CHEMBL4371016, “Proline- and Arginine-Rich Peptides as Flexible Allosteric Modulators of Human Proteasome Activity” (J Med Chem, 2019).
Active and inactive are the calls of the source. No cut-off for these calls is given here. Residues, ends and D or L forms follow the SMILES beside them.

Assays:
[1] = molecular target: T1, 20S proteasome (Homo sapiens) (UniProt P49721+P20618+P28074+P28062+P28065+P28072+P25786+P25787+P25788+P25789+P28066+P60900+O14818+Q8TAA3+P40306+A5LHX3+P49720+P28070+Q99436); assay: Negative allosteric modulation of SDS-activated human erythrocytes 20S proteasome assessed as reduction in human alpha-synuclein degradation at 1 uM after 1 hr by SDS-PAGE analysis
Summary of the method: (§1)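 Human α-synuclein or yeast enolase digested by human 20S activated with 0.01% SDS (20S:substrate 1:100 pmol α-syn, 1:10 pmol enolase) in 20 mM HEPES pH 7.4 at 37 °C for 1 h (α-syn) or 4 h (enolase). DMSO at or below 0.05%. SDS–PAGE (12% or 10%) with Coomassie staining; remaining substrate densitometry as percent of control; at least three experiments, mean ± SEM.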

[2] = molecular target: T2, Proteasome component C5 (Homo sapiens) (UniProt P20618); assay: Positive allosteric modulation of latent human erythrocytes 20S proteasome caspase like activity at 10 uM measured every 1 min up to 60 mins by fluorescence assay relative to control
T2 sequence (whole entry): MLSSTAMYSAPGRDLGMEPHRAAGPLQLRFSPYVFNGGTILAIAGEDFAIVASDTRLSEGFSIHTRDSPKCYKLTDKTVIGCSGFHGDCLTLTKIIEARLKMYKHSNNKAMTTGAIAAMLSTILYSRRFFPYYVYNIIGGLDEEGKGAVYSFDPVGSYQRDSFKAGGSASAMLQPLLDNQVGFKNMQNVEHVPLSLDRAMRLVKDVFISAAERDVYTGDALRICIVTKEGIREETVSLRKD

[3] = molecular target: T3, Proteasome Macropain subunit MB1 (Homo sapiens) (UniProt P28074); assay: Positive allosteric modulation of latent human erythrocytes 20S proteasome chymotrypsin like activity at 25 uM using Suc-LLVY-AMC as substrate measured every 2 mins up to 60 mins by fluorescence assay relative to control
T3 sequence (whole entry): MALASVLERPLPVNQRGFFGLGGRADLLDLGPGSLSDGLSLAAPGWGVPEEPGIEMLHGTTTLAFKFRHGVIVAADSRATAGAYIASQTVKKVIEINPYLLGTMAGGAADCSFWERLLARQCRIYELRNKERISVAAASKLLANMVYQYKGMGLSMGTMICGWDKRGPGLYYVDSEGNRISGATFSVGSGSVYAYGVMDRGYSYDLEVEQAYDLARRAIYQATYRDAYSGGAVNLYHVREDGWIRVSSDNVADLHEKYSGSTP

[4] = molecular target: T3, Proteasome Macropain subunit MB1 (Homo sapiens); assay: Positive allosteric modulation of latent human erythrocytes 20S proteasome chymotrypsin like activity using LFP as substrate measured every 2 mins up to 60 mins by fluorescence assay
[5] = molecular target: T1, 20S proteasome (Homo sapiens); assay: Positive allosteric modulation of SDS-activated human erythrocytes 20S proteasome assessed as increase in yeast enolase degradation at 10 uM after 4 hr by SDS-PAGE analysis
[6] = molecular target: T1, 20S proteasome (Homo sapiens); assay: Positive allosteric modulation of SDS-activated human erythrocytes 20S proteasome assessed as increase in human alpha-synuclein degradation at 10 uM after 1 hr by SDS-PAGE analysis
[7] = molecular target: Proteasome subunit beta type-6 (Homo sapiens) (UniProt P28072); assay: Positive allosteric modulation of latent human erythrocytes 20S proteasome caspase like activity at 10 uM using Z-LLE-AMC as substrate measured every 1 min up to 60 mins by fluorescence assay relative to control
Sequence of Proteasome subunit beta type-6 (Homo sapiens) (P28072 whole entry, looked up): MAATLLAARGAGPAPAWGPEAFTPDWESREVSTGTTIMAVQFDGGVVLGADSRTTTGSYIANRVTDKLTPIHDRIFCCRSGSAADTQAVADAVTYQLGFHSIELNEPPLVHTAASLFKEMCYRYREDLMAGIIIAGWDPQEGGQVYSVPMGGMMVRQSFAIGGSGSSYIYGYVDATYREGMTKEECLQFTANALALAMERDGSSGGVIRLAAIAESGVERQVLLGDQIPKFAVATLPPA

[8] = molecular target: T3, Proteasome Macropain subunit MB1 (Homo sapiens); assay: Negative allosteric modulation of SDS-activated human erythrocytes 20S proteasome chymotrypsin like activity up to 10 uM using LFP as substrate measured every 2 mins up to 60 mins by fluorescence assay
[9] = molecular target: T1, 20S proteasome (Homo sapiens); assay: Positive allosteric modulation of SDS-activated human erythrocytes 20S proteasome assessed as increase in yeast enolase degradation at 1 uM after 4 hr by SDS-PAGE analysis relative to control
[10] = molecular target: T3, Proteasome Macropain subunit MB1 (Homo sapiens); assay: Positive allosteric modulation of latent human erythrocytes 20S proteasome chymotrypsin like activity up to 10 uM using LFP as substrate measured every 2 mins up to 60 mins by fluorescence assay
[11] = molecular target: T1, 20S proteasome (Homo sapiens); assay: Negative allosteric modulation of SDS-activated human erythrocytes 20S proteasome assessed as reduction in yeast enolase degradation at 10 uM after 4 hr by SDS-PAGE analysis
[12] = molecular target: T1, 20S proteasome (Homo sapiens); assay: Negative allosteric modulation of SDS-activated human erythrocytes 20S proteasome assessed as reduction in human alpha-synuclein degradation at 10 uM after 1 hr by SDS-PAGE analysis; summary of the method: as §1
[13] = molecular target: T3, Proteasome Macropain subunit MB1 (Homo sapiens); assay: Positive allosteric modulation of latent human erythrocytes 20S proteasome chymotrypsin like activity at 1 uM using Suc-LLVY-AMC as substrate measured every 2 mins up to 60 mins by fluorescence assay
[14] = molecular target: T2, Proteasome component C5 (Homo sapiens); assay: Negative allosteric modulation of SDS-activated human erythrocytes 20S proteasome caspase like activity at lower concentration using Z-LLE-AMC as substrate measured every 2 mins up to 60 mins by fluorescence assay
[15] = molecular target: T3, Proteasome Macropain subunit MB1 (Homo sapiens); assay: Positive allosteric modulation of latent human erythrocytes 20S proteasome chymotrypsin like activity up to 10 uM using LFP as substrate measured every 2 mins up to 60 mins by fluorescence assay
[16] = molecular target: T3, Proteasome Macropain subunit MB1 (Homo sapiens); assay: Negative allosteric modulation of SDS-activated human erythrocytes 20S proteasome chymotrypsin like activity using Suc-LLVY-AMC as substrate measured every 2 mins up to 60 mins by fluorescence assay
Summary of the method: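 1.4 nM CP (0.001 mg/mL) in 50 mM Tris-HCl pH 8.0, activated with 0.005% SDS where stated, otherwise latent. Suc-LLVY-AMC at 100 μM final. AMC fluorescence read every 2 min up to 60 min at 37 °C. Activity relative to DMSO-treated enzyme, from at least three independent replicates. Peptide stocks 10 mM in DMSO.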

[17] = molecular target: T1, 20S proteasome (Homo sapiens); assay: Negative allosteric modulation of SDS-activated human erythrocytes 20S proteasome assessed as reduction in yeast enolase degradation at 1 uM after 4 hr by SDS-PAGE analysis
[18] = molecular target: Proteasome Macropain subunit (Homo sapiens) (UniProt P49721); assay: Negative allosteric modulation of SDS-activated human erythrocytes 20S proteasome trypsin like activity at 10 uM using Boc-LRR-AMC as substrate measured every 2 mins up to 60 mins by fluorescence assay
Sequence of Proteasome Macropain subunit (Homo sapiens) (P49721 whole entry): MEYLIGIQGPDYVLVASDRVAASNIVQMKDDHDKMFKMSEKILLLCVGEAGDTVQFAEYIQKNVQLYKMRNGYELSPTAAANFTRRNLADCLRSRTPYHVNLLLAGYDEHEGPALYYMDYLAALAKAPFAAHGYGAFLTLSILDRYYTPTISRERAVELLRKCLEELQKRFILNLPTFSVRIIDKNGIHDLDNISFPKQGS

[19] = molecular target: T3, Proteasome Macropain subunit MB1 (Homo sapiens); assay: Positive allosteric modulation of latent human erythrocytes 20S proteasome chymotrypsin like activity at 5 uM using Suc-LLVY-AMC as substrate measured every 2 mins up to 60 mins by fluorescence assay relative to control

| fold change (FC) [2] | fold change (FC) [3] | Activity [4] | Activity [5] | Activity [6] | fold change (FC) [7] | Activity [8] | Activity [9] | Activity [13] | Activity [16] | SMILES | Activity [1] | Activity [10] | Activity [11] | Activity [12] | Activity [14] | Activity [15] | Activity [17] | Activity [18] | fold change (FC) [19] |
| --- | --- | --- | --- | --- | --- | --- | --- | --- | --- | --- | --- | --- | --- | --- | --- | --- | --- | --- | --- |
| 5 to 7 | < 7 | Dose-dependent effect | Active | Active | 5 to 7 | inactive | Active | – | – | CC(C)C[C@H](NC(=O)[C@@H]1CCCN1C(=O)[C@@H]1CCCN1C(=O)[C@@H]1CCCN1C(=O)[C@@H]1CCCN1C(=O)[C@H](CCCNC(=N)N)NC(=O)[C@H](CCCNC(=N)N)NC(=O)[C@@H](N)CCCNC(=N)N)C(=O)N[C@@H](Cc1ccc(O)cc1)C(=O)N[C@@H](C)C(=O)O (H-RRRPPPPLYA-OH) | inactive | – | – | – | – | – | – | – | – |
| – | – | – | – | – | – | Active | – | Active | Dose-dependent effect | CC(C)C[C@H](NC(=O)[C@H](Cc1ccc(O)cc1)NC(=O)[C@@H]1CCCN1C(=O)[C@@H]1CCCN1C(=O)[C@H](CCCNC(=N)N)NC(=O)[C@@H]1CCCN1C(=O)[C@H](CCCNC(=N)N)NC(=O)[C@H](CCCNC(=N)N)NC(=O)[C@@H](N)CCCNC(=N)N)C(=O)N1CCC[C@H]1C(=O)N[C@@H](CCCNC(=N)N)C(=O)O (H-RRRPRPPYLPR-OH) | – | inactive | inactive | Active | Active | inactive | inactive | Active | – |
| – | – | – | – | – | – | Active | – | Active | Dose-dependent effect | CC(C)C[C@H](NC(=O)[C@H](Cc1ccc(O)cc1)NC(=O)[C@H](CCCNC(=N)N)NC(=O)[C@H](CCCNC(=N)N)NC(=O)[C@@H](N)CCCNC(=N)N)C(=O)N1CCC[C@H]1C(=O)N[C@@H](CCCNC(=N)N)C(=O)N[C@@H](Cc1ccc(O)cc1)C(=O)N[C@@H](C)C(N)=O (H-RRRYLPRYA-NH2) | – | inactive | inactive | Active | Active | inactive | inactive | Active | – |

| SMILES | fold change (FC) [2] | fold change (FC) [3] | Activity [4] | Activity [5] | Activity [6] | fold change (FC) [7] | Activity [8] | Activity [9] | Activity [13] | Activity [16] | Activity [1] | Activity [10] | Activity [11] | Activity [12] | Activity [14] | Activity [15] | Activity [17] | Activity [18] | fold change (FC) [19] |
| --- | --- | --- | --- | --- | --- | --- | --- | --- | --- | --- | --- | --- | --- | --- | --- | --- | --- | --- | --- |
| CC(C)C[C@H](NC(=O)[C@H](Cc1ccc(O)cc1)NC(=O)[C@@H]1CCCN1C(=O)[C@@H]1CCCN1C(=O)[C@H](CCCNC(=N)N)NC(=O)[C@@H]1CCCN1C(=O)[C@H](CCCNC(=N)N)NC(=O)[C@H](CCCNC(=N)N)NC(=O)[C@@H](N)CCCNC(=N)N)C(=O)N1CCC[C@H]1C(=O)N[C@@H](CCCNC(=N)N)C(=O)N[C@@H](Cc1ccccc1)C(=O)NCC(=O)O (H-RRRPRPPYLPRFG-OH) | – | – | – | – | – | – | Active | – | Active | – | Active | inactive | Active | Active | Active | inactive | Active | Active | – |
| CC(C)C[C@H](NC(=O)[C@H](Cc1ccc(O)cc1)NC(=O)[C@H](CCCNC(=N)N)NC(=O)[C@H](CCCNC(=N)N)NC(=O)[C@@H](N)CCCNC(=N)N)C(=O)N1CCC[C@H]1C(=O)N[C@@H](CCCNC(=N)N)C(=O)N[C@@H](Cc1c[nH]c2ccccc12)C(=O)NCC(N)=O (H-RRRYLPRWG-NH2) | – | – | – | – | – | – | Active | – | – | – | – | inactive | inactive | Active | Active | inactive | inactive | Active | 2 |
